# Rad51 HR inh: human RAD51 strand exchange inhibitors, primary screen, biochemical, fluorescence; 200,000 compounds, 0.085% hits; inhibition, % at 10 µM; AID 1385, 2008; hRad51 DNA strand exchange, fluorescence dequenching;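 active = inhibition above 40% at the single screening dose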;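 also: 0% = DMSO control wells and 100% = blanks with heterologous ssDNA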
#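 Assay system: Human Rad51 nucleoprotein filaments preassembled on unlabelled ssDNA | Reagent: Donor/quencher-labelled 47-bp dsDNA substrate | Doses: One concentration, 10 µM final | Times: 37 °C 15-min filament assembly, 30-min compound preincubation, 15-min exchange | Technique: Fluorescein emission 520 nm, excitation 485 nm | Benchmarks: Plate control and blank wells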
# CHT inh: inhibitors of human choline transporter CHT; AID 488975, 2010; CHT-expressing cells, membrane potential dye, choline response; active compounds read low; 310,000 compounds, 0.86% hits; B-score at 10 µM;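 active = B-score over 3 SD under the library average, and starting fluorescence ratio not unusually high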;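 also: choline stimulus applied at its EC90 after an EC20 pre-addition; B-score computed on integrated fluorescence ratio after choline addition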
# Target sequence (Q9GZV3 whole entry, looked up): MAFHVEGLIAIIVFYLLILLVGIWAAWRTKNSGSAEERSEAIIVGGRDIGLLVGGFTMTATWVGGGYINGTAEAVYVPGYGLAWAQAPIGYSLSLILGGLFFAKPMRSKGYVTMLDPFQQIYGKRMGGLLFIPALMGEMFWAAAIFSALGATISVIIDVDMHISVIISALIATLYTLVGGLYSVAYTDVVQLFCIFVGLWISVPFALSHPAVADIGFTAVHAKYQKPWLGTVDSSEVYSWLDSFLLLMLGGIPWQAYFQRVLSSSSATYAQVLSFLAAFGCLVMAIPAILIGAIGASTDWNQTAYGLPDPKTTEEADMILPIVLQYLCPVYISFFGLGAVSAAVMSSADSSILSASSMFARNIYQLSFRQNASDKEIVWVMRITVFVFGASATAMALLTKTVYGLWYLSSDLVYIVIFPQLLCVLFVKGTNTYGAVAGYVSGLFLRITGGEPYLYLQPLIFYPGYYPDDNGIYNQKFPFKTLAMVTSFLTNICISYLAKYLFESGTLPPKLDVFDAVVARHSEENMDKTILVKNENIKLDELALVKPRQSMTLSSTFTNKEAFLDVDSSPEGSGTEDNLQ
# CHT PAM: CHT positive allosteric modulators, primary screen, cell-based, membrane potential dye, choline EC20 | High affinity choline transporter 1 (Homo sapiens), Q9GZV3 | CHT-expressing cells; active compounds read high; LV-AA mutant CHT in HEK293 cells | B-score at 10 µM | 310,000 compounds, 0.49% hits;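 active = initial fluorescence not abnormally high and integrated response B-score, plate-corrected, over 3 SD above library mean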
# KCC2 mod: KCC2 cotransporter modulators, thallium flux, primary screen, cell-based, HEK293 KCC2, FluoZin-2 fluorescence, MLSMR; 190,000 compounds, 2.2% hits; B-score of Tl+ flux slope (higher = more flux/activation; lower = inhibition) at 10 µM; KCC2 cells, thallium flux FluoZin-2 fluorescence; AID 1456, 2008; Solute carrier family 12 member 5 (Homo sapiens), Q9H2X9;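 active = thallium flux slope and its plate-corrected score both differing from the plate sample mean at a set confidence after two filtering rounds, in either direction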;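 also: slope of fluorescence scaled to starting intensity during 10 to 20 s after thallium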
# CHT block conf: CHT inhibitors, confirmation, cell-based, membrane potential dye, duplicate; CHT-expressing cells, choline membrane potential dye; LV-to-AA substituted CHT, HEK293 cells; shares compounds with CHT inh; CHT activity remaining % of control (active compounds read low), % at 10 µM; 2,400 compounds, 70% hits;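 active = choline transporter activity left, mean of duplicates at 10 µM, below buffer-only control mean minus 3 SD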;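 also: depolarization triggered by choline at its EC90 following an EC20 pre-addition; 0% = hemicholinium-3 full block and 100% = buffer-only control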
# HEK293 MPD ctr: membrane potential effects in parental HEK293, counter-screen for CHT inhibitor project, cell-based, membrane potential dye; 2,400 compounds, 4% hits; shares compounds with CHT inh; membrane potential ratio readout (active if shifted either direction beyond buffer ±3SD; no single direction) at 10 µM; choline response; active = decrease or increase beyond buffer ±3SD;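 also: parental cells lack the transporter so any hit is non-specific; ratio is peak minus trough fluorescence over baseline after EC90 choline challenge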
# Numbers without * were called inactive; i = inactive; . = not tested or not shown. Only some compounds are listed: those with a hit (about 2.6% of all), similar ones and a draw of the others.
SMILES,Rad51 HR inh,CHT inh,CHT PAM,KCC2 mod,CHT block conf,HEK293 MPD ctr
COc1ccccc1Nc1ncnc2ccc(C)cc12,-6,-5.4*,i,.,61%*,i
CN(C)C(=O)c1cc(C(=O)c2ccc(F)cc2C(F)(F)F)c[nH]1,.,i,i,.,.,.
COc1ccc(/C=C(\C#N)C(=O)NCCc2ccccc2)cc1OCc1ccccc1,6,i,i,-0.53,.,.
Cc1ccc(S(=O)(=O)CC(O)COc2ccc(F)cc2Cl)cc1 (stereo unspecified),1,-6.6*,i,-0.28,54%*,i
CN(/N=C/c1cc(Cl)cc(Cl)c1O)C(=S)NC(C)(C)C,0,-5.4*,i,.,68%*,i
CC1Cc2nc(SCC(=O)Nc3nc4ccccc4s3)n(C)c(=O)c2S1 (stereo unspecified),0,-5.1*,i,.,i,i
O=C(NC(=S)Nc1nc(-c2ccccc2)cs1)c1cccnc1,14,i,i,1.1,.,.
Cn1c(CCNC(=O)c2cccs2)n[nH]c1=S,-7,-6.8*,i,-0.059,i,i
O=C(NC1CCS(=O)(=O)C1)c1ccc(S(=O)(=O)N2CCCCC2)cc1 (stereo unspecified),.,i,i,-2,.,.
O=C(COC(=O)c1c(Cl)ccc(Cl)c1Cl)NC(=O)NCc1ccccc1,5,i,i,0.24,.,.
c1coc(Cn2c(-c3ccco3)nc3ccccc32)c1,-2,-8*,i,-1.8,i,-11*
Cc1c(/C=N/NC(=O)c2ccc(O)cc2)c2ccccn2c1C(=O)c1ccc(F)cc1,2,i,i,-2.1,.,.
Cc1ccc(NC(=S)N2CCN(Cc3ccccc3)CC2)cc1,10,i,i,-2.2,.,.
O=C(NCCO)C(=O)NCC1OCCCN1S(=O)(=O)c1ccc2c(c1)OCCO2 (stereo unspecified),.,i,i,.,.,.
CCNC(=O)CC1C(=O)N(c2ccc(C)cc2)C(=O)N1CCC(C)C (stereo unspecified),.,i,i,.,.,.
CC1=C(C(=O)OC(C)C)C(c2ccc(Br)s2)NC(=O)N1C (stereo unspecified),1,-5.1*,i,-0.65,58%*,i
COc1ccc(C(=O)CSc2nc(C)cc(=O)[nH]2)cc1,-4,-5.6*,i,1.4,i,i
C=CCn1c(-c2cccc(OC)c2OC)n[nH]c1=S,25,i,i,-0.56,.,.
COc1cccc(N2CCN(C(=O)C3CCCN(c4ncnc5c4nc4n5CCCCC4)C3)CC2)c1 (stereo unspecified),.,-5.7*,i,.,38%*,i
COc1cccc(-c2cc(C(=O)NN3CCOCC3)c3ccccc3n2)c1,2,-10*,i,0.27,i,i
Cc1ccc(SCC2(O)CCN(C(=O)c3ccc(Cl)cc3)CC2)cc1,-4,-5.8*,i,0.039,65%*,i
CCc1nn2c(NCCOC)cc(C)nc2c1-c1ccc(F)cc1,-5,-5.1*,i,-0.76,48%*,i
COc1ccccc1CNC(=O)C(C)NS(=O)(=O)c1ccc(Br)cc1 (stereo unspecified),-4,i,i,-0.98,.,.
Cc1ccccc1CC1(CO)CCCN(Cc2nc(-c3cccs3)oc2C)C1 (stereo unspecified),-2,-6.7*,i,-0.031,i,i
CCC(C(=O)Nc1sc(C(N)=O)c(C)c1C(=O)OC)c1ccccc1 (stereo unspecified),-28,i,i,-1.6,.,.
SMILES,Rad51 HR inh,CHT inh,CHT PAM,KCC2 mod,CHT block conf,HEK293 MPD ctr
COc1ccc(CNC(=O)CN2c3ccccc3S(=O)(=O)c3ccccc32)cc1,.,i,i,.,.,.
Cc1cccc(CCNC(=O)C2CCCN(c3ncnc4c3nc3n4CCCCC3)C2)c1 (stereo unspecified),.,-7.6*,i,.,19%*,i
O=C(CCC(=O)N1CCOc2ccc(Cl)cc21)NCc1ccccc1,.,-6.3*,i,.,i,i
CCCN1Cc2cccc(C(=O)NCc3ccccc3OC)c2C1=O,0,-5.3*,i,-0.074,71%*,i
Cc1ccc2c(c1)N(CC(=O)NCC1CCCO1)C(=O)C(C(C)C)O2 (stereo unspecified),.,i,i,.,.,.
O=C(NC1CC1)C1=C[C@H](c2csc3ccccc23)C[C@H](OCc2ccc(CO)cc2)O1,2,-5.2*,i,-1.2,56%*,i
Cc1cccn2c(CNC3CCCc4ccccc43)c(C(=O)N3CCOCC3)nc12 (stereo unspecified),-8,i,i,-1.5,.,.
CC(OC(=O)CCN1C(=O)c2cccc([N+](=O)[O-])c2C1=O)C(=O)Nc1cc(Cl)cc(Cl)c1 (stereo unspecified),0,-6.6*,i,-0.38,60%*,i
CN(C)CCCNC(=S)NCC(c1ccc(Cl)cc1Cl)c1c[nH]c2ccccc12 (stereo unspecified),.,-5.8*,i,.,i,i
O=c1[nH]ncc(N2CCCC2)c1Cl,0,-10*,i,-0.0048,42%*,i
O=C1NC(=S)N/C1=C/c1cccc2ccccc12,.,i,i,.,.,.
O=C(Cn1cnc2c(cnn2-c2ccccc2)c1=O)N1CCN(c2ccc(F)cc2)CC1,3,i,i,-1.1,.,.
CSc1nc(Nc2ccc(Cl)cc2)c(C#N)c(=O)[nH]1,.,-6.1*,i,.,i,i
Cc1cccc(-c2ncc(CN3CCN(CCC(C)C)C(CCO)C3)cn2)c1 (stereo unspecified),.,-5.8*,i,0.38,i,i
COc1ccc(C(=O)CCC(C)(C)[N+](=O)[O-])cc1OC,-14,i,i,0.48,.,.
CCOC(=O)c1cc(C(=O)NC(C)c2ccccc2)c(C)[nH]c1=O (stereo unspecified),3,-7.4*,i,0.13,14%*,i
CC(=O)c1ccc(OCc2cc(C(=O)NC3CCCCC3)no2)cc1,.,i,i,.,.,.
O=C(Nc1sc2c(c1C(=O)O)CCC2)c1ccccc1,11,i,i,.,.,.
Cc1ccc(C(C)C)c(OCCOCCN2CCNCC2)c1,.,-6.9*,i,.,22%*,i
CC(C)n1c(O)c(N=NC(=O)Cc2csc(N3CCOCC3)n2)c2ccccc21,2,-9.4*,i,-2.1,24%*,i
O=C(N/C(=C\c1ccc(Br)cc1)C(=O)N1CCOCC1)c1ccccc1Cl,.,-5.6*,i,.,i,i

# Screening results (PubChem)
